Data published in ChEMBL document CHEMBL1125337, “Synthesis and antibacterial activity of a series of basic amides of teicoplanin and deglucoteicoplanin with polyamines” (J Med Chem, 1992).
In brackets after ≈: the same amount, converted by molar mass.

Assays:
[1] = tested on: Streptococcus pneumoniae; assay: Minimum inhibitory concentration against Streptococcus pneumoniae L 44; type: functional
In short: (§1)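 MIC (µg/mL) by microbroth dilution in Todd-Hewitt broth, final inoculum 10^4 cfu/mL, incubated 24 h at 37 °C in air.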

[2] = tested on: Streptococcus pyogenes; assay: Efficacy of compound administered perorally against Streptococcus pyogenes L 49 Septicemia in mouse; type: functional; conditions: po
In short: (§2)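 Mice were infected intraperitoneally with about 10^5 Strep. pyogenes L 49 cells, about 100 times the 50% lethal dose. Groups of 5–8 mice were treated once right after challenge, by the route stated in the line. ED50 (mg/kg) was derived from percentage survival at each dose on day 7 (Spearman-Kärber).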

[3] = tested on: Staphylococcus epidermidis; assay: Minimum inhibitory concentration against Staphylococcus epidermidis ATCC 12228; type: functional
In short: (§3)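 MIC (µg/mL) by microbroth dilution in Iso-Sensitest broth; final inoculum 10^4 cfu/mL; 24 h at 37 °C in air.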

[4] = tested on: Staphylococcus haemolyticus; assay: Minimum inhibitory concentration against Staphylococcus haemolyticus L 602; type: functional; in short: as §3
[5] = tested on: Streptococcus pyogenes; assay: Minimum inhibitory concentration against Streptococcus pyogenes L 49; type: functional; in short: as §1
[6] = Association constant to Ac2-L-Lys-D-Ala-D-Ala determined at pH 9; Value ranges from (9.5E4-3.5E5)
[7] = tested on: Staphylococcus aureus; assay: Minimum inhibitory concentration against Staphylococcus aureus L 165; type: functional; in short: as §3
[8] = tested on: Streptococcus pyogenes; assay: Efficacy of compound administered subcutaneously against Streptococcus pyogenes L 49 Septicemia in mouse; type: functional; conditions: sc; in short: as §2
[9] = tested on: Enterococcus faecalis; assay: Minimum inhibitory concentration against Enterococcus faecalis ATCC 7080; type: functional
In short: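 Microbroth dilution MIC (µg/mL), final inoculum 10^4 cfu/mL, incubated 24 h at 37 °C in air.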

[10] = tested on: Escherichia coli; assay: Minimum inhibitory concentration against Escherichia coli L 47; type: functional; in short: as §3
[11] = tested on: Pseudomonas aeruginosa; assay: Minimum inhibitory concentration against Pseudomonas aeruginosa ATCC 10145; type: functional; in short: as §3
[12] = tested on: Proteus vulgaris; assay: Minimum inhibitory concentration against Proteus vulgaris ATCC 881; type: functional; in short: as §3
[13] = Association constant to Ac2-L-Lys-D-Ala-D-Ala determined at pH 9; Value ranges from 5E4-7.5E4
[14] = tested on: Streptococcus pyogenes; assay: Minimum inhibitory concentration of compound was determined against Streptococcus pyogenes L 49 in mouse; type: functional

Row | SMILES | MIC [1] | ED50 [2] | MIC [3] | MIC [4] | MIC [5] | Ka [6] | MIC [7] | ED50 [8] | MIC [9] | MIC [10] | MIC [11] | MIC [12] | Ka [13] | MIC [14]
1 | CC(=O)N[C@@H]1[C@H](O[C@@H]2c3ccc(c(Cl)c3)Oc3cc4cc(c3O[C@@H]3O[C@@H](CO)[C@@H](O)[C@H](O)[C@@H]3NC(=O)CCCCCCC(C)C)Oc3ccc(cc3Cl)C[C@H]3NC(=O)[C@H](N)c5ccc(O)c(c5)Oc5cc(O)cc(c5)[C@H](NC3=O)C(=O)N[C@H]4C(=O)N[C@H]3C(=O)N[C@@H]2C(=O)N[C@H](C(=O)NCCNCCNCCNCCNCCN)c2cc(O)cc(O[C@H]4O[C@H](CO)[C@@H](O)[C@@H](O)[C@@H]4O)c2-c2cc3ccc2O)O[C@@H](CO)[C@@H](O)[C@@H]1O | 0.125 µg/mL (≈ 0.0597 µM) | 112 mg/kg | 0.063 µg/mL (≈ 0.0301 µM) | 0.125 µg/mL (≈ 0.0597 µM) | 0.063 µg/mL (≈ 0.0301 µM) | 350000 M⁻¹ | 0.25 µg/mL (≈ 0.119 µM) | 0.08 mg/kg | 0.125 µg/mL (≈ 0.0597 µM) |  |  |  |  | 
2 | CC(=O)N[C@@H]1[C@H](O[C@@H]2c3ccc(c(Cl)c3)Oc3cc4cc(c3O[C@@H]3O[C@@H](CO)[C@@H](O)[C@H](O)[C@@H]3NC(=O)CCCCCCC(C)C)Oc3ccc(cc3Cl)C[C@H]3NC(=O)[C@H](N)c5ccc(O)c(c5)Oc5cc(O)cc(c5)[C@H](NC3=O)C(=O)N[C@H]4C(=O)N[C@H]3C(=O)N[C@@H]2C(=O)N[C@H](C(=O)NCCCNCCCNCCCN)c2cc(O)cc(O[C@H]4O[C@H](CO)[C@@H](O)[C@@H](O)[C@@H]4O)c2-c2cc3ccc2O)O[C@@H](CO)[C@@H](O)[C@@H]1O | 0.125 µg/mL (≈ 0.061 µM) | 80 mg/kg | 0.063 µg/mL (≈ 0.0307 µM) | 0.125 µg/mL (≈ 0.061 µM) | 0.063 µg/mL (≈ 0.0307 µM) | 350000 M⁻¹ | 0.125 µg/mL (≈ 0.061 µM) | 0.06 mg/kg | 0.125 µg/mL (≈ 0.061 µM) |  |  |  |  | 
3 | NCCNCCCNCCNC(=O)[C@H]1NC(=O)[C@H]2NC(=O)[C@H](NC(=O)[C@@H]3NC(=O)[C@H]4NC(=O)[C@@H](Cc5ccc(c(Cl)c5)Oc5cc3cc(c5O)Oc3ccc(cc3Cl)[C@H]2O)NC(=O)[C@H](N)c2ccc(O)c(c2)Oc2cc(O)cc4c2)c2ccc(O)c(c2)-c2c(O)cc(O)cc21 | 0.125 µg/mL (≈ 0.0932 µM) |  | 0.063 µg/mL (≈ 0.047 µM) | 0.063 µg/mL (≈ 0.047 µM) | 0.063 µg/mL (≈ 0.047 µM) |  | 0.063 µg/mL (≈ 0.047 µM) |  | 0.125 µg/mL (≈ 0.0932 µM) | 4 µg/mL (≈ 2.98 µM) | 64 µg/mL (≈ 47.7 µM) | 128 µg/mL (≈ 95.4 µM) | 75000 M⁻¹ | 
4 | N[C@H]1C(=O)N[C@@H]2Cc3ccc(c(Cl)c3)Oc3cc4cc(c3O)Oc3ccc(cc3Cl)[C@@H](O)[C@@H]3NC(=O)[C@H](NC(=O)[C@@H]4NC(=O)[C@@H](NC2=O)c2cc(O)cc(c2)Oc2cc1ccc2O)c1ccc(O)c(c1)-c1c(O)cc(O)cc1[C@@H](C(=O)O)NC3=O [TEICOPLANIN AGLYCON] | 0.125 µg/mL (≈ 0.104 µM) |  | 0.016 µg/mL (≈ 0.0133 µM) | 0.25 µg/mL (≈ 0.209 µM) | 0.125 µg/mL (≈ 0.104 µM) |  | 0.063 µg/mL (≈ 0.0525 µM) | 0.95 mg/kg | 0.125 µg/mL (≈ 0.104 µM) | 64 µg/mL (≈ 53.4 µM) | > 128 µg/mL | 128 µg/mL (≈ 107 µM) |  | 0.13 µg/mL (≈ 0.108 µM)
5 | CC(=O)N[C@@H]1[C@H](O[C@@H]2c3ccc(c(Cl)c3)Oc3cc4cc(c3O[C@@H]3O[C@@H](CO)[C@@H](O)[C@H](O)[C@@H]3NC(=O)CCCCCCC(C)C)Oc3ccc(cc3Cl)C[C@H]3NC(=O)[C@H](N)c5ccc(O)c(c5)Oc5cc(O)cc(c5)[C@H](NC3=O)C(=O)N[C@H]4C(=O)N[C@H]3C(=O)N[C@@H]2C(=O)N[C@H](C(=O)NCCN(CCN)CCN)c2cc(O)cc(O[C@H]4O[C@H](CO)[C@@H](O)[C@@H](O)[C@@H]4O)c2-c2cc3ccc2O)O[C@@H](CO)[C@@H](O)[C@@H]1O | 0.063 µg/mL (≈ 0.0314 µM) | 58 mg/kg | 0.063 µg/mL (≈ 0.0314 µM) | 0.125 µg/mL (≈ 0.0623 µM) | 0.063 µg/mL (≈ 0.0314 µM) | 350000 M⁻¹ | 0.125 µg/mL (≈ 0.0623 µM) | 0.04 mg/kg | 0.063 µg/mL (≈ 0.0314 µM) |  |  |  |  | 
6 | CC(=O)N[C@@H]1[C@H](O[C@@H]2c3ccc(c(Cl)c3)Oc3cc4cc(c3O[C@@H]3O[C@@H](CO)[C@@H](O)[C@H](O)[C@@H]3NC(=O)CCCCCCC(C)C)Oc3ccc(cc3Cl)C[C@H]3NC(=O)[C@H](N)c5ccc(O)c(c5)Oc5cc(O)cc(c5)[C@H](NC3=O)C(=O)N[C@H]4C(=O)N[C@H]3C(=O)N[C@@H]2C(=O)N[C@H](C(=O)NCCNCCN)c2cc(O)cc(O[C@H]4O[C@H](CO)[C@@H](O)[C@@H](O)[C@@H]4O)c2-c2cc3ccc2O)O[C@@H](CO)[C@@H](O)[C@@H]1O | 0.125 µg/mL (≈ 0.0636 µM) | 60 mg/kg | 0.063 µg/mL (≈ 0.0321 µM) | 0.25 µg/mL (≈ 0.127 µM) | 0.063 µg/mL (≈ 0.0321 µM) | 350000 M⁻¹ | 0.25 µg/mL (≈ 0.127 µM) | 0.09 mg/kg | 0.125 µg/mL (≈ 0.0636 µM) |  |  |  |  | 
